# From PubChem BioAssay
# PHOSPHO1 inh: PubChem AID 1565 | Phosphoethanolamine/phosphocholine phosphatase (Homo sapiens), Q8TCT1 | recombinant PHOSPHO1, absorbance phosphatase assay | inhibition, % at 13.3 µM | hit rate 1.1% among 290,000; in the data active = inhibition above about 60%
# Target sequence (Q8TCT1 whole entry, looked up): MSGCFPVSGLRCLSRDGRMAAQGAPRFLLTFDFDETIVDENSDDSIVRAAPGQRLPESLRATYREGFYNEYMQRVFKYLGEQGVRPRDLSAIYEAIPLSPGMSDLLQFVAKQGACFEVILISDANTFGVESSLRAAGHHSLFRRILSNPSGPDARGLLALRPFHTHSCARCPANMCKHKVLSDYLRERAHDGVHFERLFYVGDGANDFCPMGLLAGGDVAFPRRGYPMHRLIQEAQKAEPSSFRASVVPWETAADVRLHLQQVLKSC
# IMP-1 inh: IMP-1 metallo-beta-lactamase inhibitors, primary screen, biochemical, epi-absorbance readout, Pseudomonas aeruginosa enzyme. metallo-beta-lactamase IMP-1 (Pseudomonas aeruginosa). purified IMP-1, nitrocefin hydrolysis, epi-absorbance fluorescence. inhibition, % at 5.6 µM. hit rate 0.45% among 290,000. AID 1556, 2009;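 active = inhibition above the mean plus 3 SD of all compounds in the same screening run, cut at about 4.5% in these data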;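 also: 0% = IMP-1 with DMSO and 100% = DMSO wells lacking enzyme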
#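 System: purified IMP-1; amount: IMP-1 0.2 nM before substrate addition; compound: single dose, 5.6 µM; times: 25 °C, 15 min preincubation, 25 min reaction; signal: Epi-absorbance via hydrolysed-nitrocefin quenching of white-plate fluorescence, 480/530 nm, EDTA stop; benchmarks: DMSO with and without IMP-1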
# ASAP1 inh: inhibitors of human ASAP1 ArfGAP activity, primary screen, biochemical, fluorescence polarization; hit rate 0.19% among 360,000; ASAP1-stimulated ARF1 GTP hydrolysis, GDP FP detection; AID 624377, 2012; inhibition, % at 16.5 µM; Arf-GAP with SH3 domain, ANK repeat and PH domain-containing protein 1 (Homo sapiens), …; in the data active = inhibition above about 25%;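 also: 0% = vehicle with enzyme and substrate and 100% = no enzyme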
# Calb FLC: C. albicans growth inhibition with fluconazole, primary screen, CaCi-2 strain, Alamar Blue fluorescence; C. albicans CaCi-2 (fluconazole-resistant clinical isolate) + fluconazole, 48 h; growth inhibition, % (test concentration not listed); hit rate 0.57% among 300,000; AID 1979, 2009;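 active = growth inhibition above about 58% in most replicates, limit read from the data, passing the limit was not always enough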;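 also: all wells also contain fluconazole at 8 µg/ml as a sub-toxic cotreatment; 0% = median of DMSO wells and 100% = median of geldanamycin control wells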
# ARFGAP1 inh: inhibitors of rat ARFGAP1 GAP activity, primary screen, biochemical, fluorescence polarization, GDP tracer; hit rate 0.26% among 360,000; Arfgap1-stimulated ARF1 GTP hydrolysis, GDP FP detection; ADP-ribosylation factor GTPase-activating protein 1 (Rattus norvegicus), Q62848; inhibition, % at 16.5 µM; AID 651572, 2012;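 active = inhibition above a per-plate limit, mean inhibition of low control wells plus 3 SD, cut at about 25% in these data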;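 also: 0% = DMSO wells with enzyme and 100% = wells lacking Arfgap1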
# Target sequence (Q62848 1-136 limits assumed): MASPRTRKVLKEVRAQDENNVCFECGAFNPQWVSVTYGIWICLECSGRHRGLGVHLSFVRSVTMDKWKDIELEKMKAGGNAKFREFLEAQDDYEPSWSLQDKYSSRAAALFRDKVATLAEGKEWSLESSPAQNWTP
#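 System: truncated rat Arfgap1 GAP domain / Benchmarks: high control wells lacking Arfgap1, low control full reaction with DMSO / Times: compound-enzyme preincubation 20 min, reaction 120 min, detection 60 min, 25 °C / Repeats: one replicate per compound / Also added: human ARF1(Δ1-17)-GTP substrate / Measured by: Tracer-displacement fluorescence polarization with EDTA stop, 620/688 nm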
# VIM-2 inh: VIM-2 metallo-beta-lactamase inhibitors, primary screen, biochemical, epi-absorbance readout, Pseudomonas aeruginosa enzyme. hit rate 0.89% among 290,000. purified VIM-2, nitrocefin hydrolysis, epi-absorbance fluorescence. inhibition, % at 5.6 µM;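 active = inhibition above the mean of all tested compounds plus 3 SD, cutoff set per screening run, cut at about 7.5% in these data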;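 also: red hydrolysis product quenches plate fluorescence so inhibitors raise well fluorescence; 0% = enzyme with DMSO and 100% = DMSO without enzyme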
# ASAP1 inh confirm: ASAP1 GAP activity inhibitors, confirmation, biochemical, fluorescence polarization, human, triplicate | ASAP1-stimulated Arf1 GTPase, GDP fluorescence polarization | hit rate 37% among 620 | shares compounds with ASAP1 inh | inhibition, % at 16.5 µM;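 active = mean inhibition over triplicates exceeds the hit threshold derived for the earlier primary screening run, cut at about 25% in these data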
# Numbers without * were called inactive; x = not tested or not shown. A selection: hits, their analogues and other compounds. The true share with any hit is near 2.6%.
SMILES,PHOSPHO1 inh,IMP-1 inh,ASAP1 inh,Calb FLC,ARFGAP1 inh,VIM-2 inh,ASAP1 inh confirm
CCCCCCCCN1C(=O)[C@@H](CC(=O)NCCCOCCCC)C[C@@]2(C(=O)OC)C1=C[C@H](C1CCCC1)O[C@@H]2C,x,x,5,x,9,x,x
NC(=O)c1ncn2c(=O)n(CCCl)nnc12,x,x,-2,x,-10,x,x
O=C(C1CCCN(Cc2ccccc2[N+](=O)[O-])C1)N1CCCC1 (configuration not stated),26,-2,27*,1,-9,-3,3
CCOC(=O)c1ccc(Nc2cnc3ccccc3n2)cc1,42,-2,5,-26,2,1,x
CC(=O)Nc1ccc(N2C(=O)CSC2c2c(F)cccc2Cl)cc1 (configuration not stated),43,-1,27*,-3,-12,-3,-2
CCCCn1c(=N)n(CC(=O)c2ccco2)c2ccccc21,30,-1,6,-6,1,-2,x
O=C(Nc1ccc(OC(F)(F)F)cc1)N1CCN(c2ccnc3cc(Cl)ccc23)CC1,23,-2,25*,35,11,-1,9
CN(C)c1ccc(-c2[nH][nH]c(=O)c2NC(=O)c2ccc3ccccc3n2)cc1,x,x,36*,x,-7,x,0
Cc1cccnc1C(NC(=O)C1CCN(Cc2ccc(Oc3ccccc3)cc2)CC1)c1ccc(F)cc1 (configuration not stated),x,x,-2,x,-4,x,x
O=C(Cc1ccccc1)Nc1ccc(NC(=O)c2ccccc2)nc1,52,-3,-10,-2,-1,-3,x
CN1OC[C@@H]2CN(Cc3ccc4c(c3)OCO4)[C@H](c3ccc(-n4ccnc4)cc3)C[C@@H]21,x,x,-13,x,11,x,x
O=c1cc(-c2ccc(O)c(O)c2)oc2c1ccc1ccccc12,x,x,25*,x,10,x,12
O=C1C(O)=C(O)C(=O)c2ccccc21,x,x,30*,x,4,x,10
COc1cc(OC)cc(C(=O)N[C@H](C(=O)OCC(=O)c2c[nH]c3ccccc23)C(C)C)c1,x,x,28*,x,16,x,13
CC1CCc2c(sc(NC(=O)c3ccco3)c2C(=O)O)C1 (configuration not stated),28,-2,27*,11,-2,-2,-2
COc1ccc(S(=O)(=O)NNC(=S)NCCc2ccccc2)c(OC)c1,12,-3,26*,1,6,-5,4
O=C(NCCc1ccc(Cl)cc1)C1CCCN(S(=O)(=O)c2cnc[nH]2)C1 (configuration not stated),3,0,3,24,3,1,x
CCOC(=O)/C=C/c1cccc(C)c1O,x,x,1,x,-6,x,x
CCNC(=O)/C(C#N)=C/c1c(N2CC(C)OC(C)C2)nc2ccccn2c1=O (configuration not stated),2,-1,49*,20,-6,-2,1
Cc1ccc(C(=O)NCCC2=CCCCC2)cc1S(=O)(=O)N1CCCCC1,x,x,28*,3,-1,x,5
Cc1ccc2oc(=O)c3cc(C(=O)NCCN4CCc5ccccc5C4)sc3c2c1,-11,-4,3,3,-1,3,x
CCOC(=O)Nc1ccc2c(c1)C(=NO)c1ccccc1-2,x,x,28*,x,12,x,21
COc1ccc(NS(=O)(=O)c2ccc(NC(=S)NC(=O)C(C)C)cc2)cc1,-12,1,31*,-8,2,-2,11
CC1CCN(C(=O)C2CCC(CNS(=O)(=O)c3ccc4c(c3)C(C)(C)C(=O)N4C)CC2)CC1 (configuration not stated),x,x,3,x,-4,x,x
N#Cc1ccc(OCCCN2CCC(C(O)(C3=CCCC3)c3ccccc3)CC2)cc1 (configuration not stated),x,x,-7,x,3,x,x
